Data published in the RNAGym collection of RNA variant scans (doi:10.1126/science.aae0568).
Fewer inactive variants are shown than the library holds.

B1: tRNA (parent)
chain: GUUCCGUUGGCGUAAUGGUAACGCGUCUCCCUCCUAAGGAGAAGACUGCGGGUUCGAGUCCCGUACGGAACG

Variants of: B1
Experiment: yeast fitness relative to wild type (ratio to wild type); higher = fitter; tRNA-Arg(CCU), competitive growth, 37 C, YPD
Method in brief: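 A pool of Saccharomyces cerevisiae strains, each with a tRNA-Arg(CCU) gene variant at the native genomic locus, was competed in YPD at 37°C for 24 hours across six parallel replicates. The variants had been chemically synthesised at a 3% per-site mutation rate over 69 sites, and gene amplicons before and after competition were read by 100-nucleotide paired-end sequencing. Darwinian fitness relative to wild type rested on changes in genotype frequencies. Genotypes required ≥ 100 starting reads, and estimates < 0.5 were set to 0.5.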

Compared with GUUCCGUUGGCGUAAUGAUAACGCGUCUCCCUCCUAAGGAGAAGACUGCGGGUUCGAGUCCUGUACGGAACG [G18A C62U], GUUCCGUUGGCGUAAUGAUAACGCGUCUCCCUCCUAAGGAGAAGACUGCGGGUUCGAGUCCGGUACGGAACG [G18A C62G] is lower in yeast fitness: 0.712 for the first, 0.676 for the second.

GUUCCGUUGGCGUAAUGAUAACGCAUCUCCCUCCUAAAGAGAAGACUGCGGGUUCGGGUCCCGUACGGAACG [G18A G25A G38A A57G] and GUUCCGUUGGCGUAAUGAUAACGCGUCUCCCUGCUAAGGAGAAGACUGCGGGUUCGAGUCCCGUACGGAACG [G18A C33G] cannot be ordered by yeast fitness: no more than 0.5 for the first, no more than 0.5 for the second.

GUUCCGUUGGCGUAAUGAUAACGCGUCUCCCUUCUAAGGAGAAGACUGCGGGUUCGAGUCCCGUACGGAACG [G18A C33U] and GUUCCGUUGGCGUAAUGAUAACGCGUCUCCCUCCUAAGACGAAGACUGCGGGUUCGAGUCCCGUACGGAUCG [G18A G39A A40C A70U] cannot be ordered by yeast fitness: no more than 0.5 for the first, no more than 0.5 for the second.

GUUCCGUUGGCGUAAUGAUAACGCGUCUCCCUCCUAAGGAGAAGACUCAGGGAUCAACUCCCGUACGGAACG [G18A G48C C49A U53A G56A G58C] and GUUCCGUUGGCGUAAUGAUAACGCGUCUCCCUCCUAAGGAGAAGACUGAGGGUUCGAGUCCCAUACGGAACG [G18A C49A G63A] cannot be ordered by yeast fitness: no more than 0.5 for the first, no more than 0.5 for the second.

GUUCCGUUGGCGUAAUGAUAACGCAUCUCCCUCCUAAGGAGAAGAUUGCGGGUUGGAGUCCCGUACGGCACG [G18A G25A C46U C55G A69C] and GUUCCGUUGGCGUAAUGAUAACGCGUCUCCCUCCUAAGGAGAAAACUGCGGGUCCGAAUCCCGUACUGAACG [G18A G44A U54C G58A G67U] cannot be ordered by yeast fitness: no more than 0.5 for the first, no more than 0.5 for the second.

Compared with GUUCCGUUGGCGUAAUGAUAACGCGUCUCCCUCCUAAGGAGAAAACUGCGGGUUCGAGUCCUGUACGGAACG [G18A G44A C62U], GUUCCGUUGGCGUAAUGAUAACGCGUCUCCCUCCUAAGGACAAGACUGCGGGUUCGAGUCCCGUACGGAACG [G18A G41C] is higher in yeast fitness: no more than 0.5 for the first, 0.658 for the second.

Going from GUUCCGUUGGCGUAAUGAUAACACGUCUCCCUCCUAAGGAGAAGACUGCGGGUUCGACUCCCGUACGGACCG [G18A G23A G58C A70C] to GUUCCGUUGGCGUAAUGAUAACGCGUCUCCCUCCUAAAGAGAAGACUGCGGGUUCGAGUCCCGUACGGAACG [G18A G38A], the yeast fitness rises from no more than 0.5 to 0.73.

First: GUUCCGUUGGCGUAAUGAUAACGCGUCUCCCUCCUAAGGAGAAGACUGAGGGUUCGAGUCCCGUACGGAACG [G18A C49A]
Second: GUUCCGUUGGCGUAAUGAUAACGCGUCUCCCUCCUAAGGAGAAGACUGGGGGUUCGAGUCCCGUACGGAACG [G18A C49G]
The yeast fitness of the first is lower: 0.606 for the first, 0.74 for the second.

GUUCCGUUGGCGUAAUGAUAACGCGUCUCCCUCUUAAGGAGACGACUGCGGGUUCGAGUCCCGUACGGAACG [G18A C34U A43C] and GUUCCGUUGGCGUAAUGAUAACGCGUCUCCCUCUUAAGGGGAAGACUGCGGGUUCGAGUCCCGUAGGGAACG [G18A C34U A40G C66G] cannot be ordered by yeast fitness: no more than 0.5 for the first, no more than 0.5 for the second.

GUUCCGUUGGCGUAAUGAUAACGCGUCUCCCUCCUAAGGAGAAGAAUGCGCGUUCGAGUUCCGUACGGAACG [G18A C46A G51C C60U] and GUUCCGUUGGCGUAAUGAUAACGCGUCUCCCUCUUAAGGAGACGACUGCGGGGUCGAGUCCCGUACGCAACG [G18A C34U A43C U53G G68C] cannot be ordered by yeast fitness: no more than 0.5 for the first, no more than 0.5 for the second.

First: GUUCCGUUGGCGUAAUGAUAACGCGUCUCCCUCAUAAGGAGAAGACUGCGGGUUCGAGUACCGUACGGAACG [G18A C34A C60A]
Second: GUUCCGUUGGCGUAAUGAUAACGCAUCUCCCUCCUAAGGAGAAGAUUGCGGGUUCGAGUCCCGUACGGAACG [G18A G25A C46U]
The yeast fitness of the first is lower: no more than 0.5 for the first, 0.508 for the second.

Going from GUUCCGUUGGCGUAAUGAUAACGCGUCUCCCUCCUAAGCAGAAGACUGCGGGUUCGAGUCCCGUACGGAACG [G18A G39C] to GUUCCGUUGGCGUAAUGAUAACGCGUCUCCCUCCUAAGGAGAAGAUUGCGGGUUCGAGCACCGUACGAAACG [G18A C46U U59C C60A G68A], the yeast fitness falls from 0.757 to no more than 0.5.

Compared with GUUCCGUUGGCGUAAUGAUAACGCCUCUCCCUCCUAAGGAGAAGACUGCGGGUUCGAGUCCCGUACGGAACG [G18A G25C], GUUCCGUUGGCGUAAUGAUAACGCGUCUCCCUCGUAAGGAGAAGACUCUGGGUUCGAGUCCCGUACGGAACG [G18A C34G G48C C49U] is lower in yeast fitness: 0.746 for the first, 0.698 for the second.

GUUCCGUUGGCGUAAUGAUAACGCGUCUCGCUCCUCAGGAGAACACUGCGGGUUCGAGUCCCGUACGGAACG [G18A C30G A36C G44C] and GUUCCGUUGGCGUAAUGAUAACCCGUCUCGCUCCUUAGGAGAAGACUGCGGGUUCGAGUGCCGUACGGAACG [G18A G23C C30G A36U C60G] cannot be ordered by yeast fitness: no more than 0.5 for the first, no more than 0.5 for the second.

Compared with GUUCCGUUGGCGUAAUGAUAACGCGUCUCCCUCCUAAGGAGAAGACUGCGGGUUCGAGUUCCGUGCGGAACG [G18A C60U A65G], GUUCCGUUGGCGUAAUGAUAACGCGUCUCCCUCCUAAGGAGAAGACUACGGGUUCGAGUCCCGUACGGAACG [G18A G48A] is higher in yeast fitness: no more than 0.5 for the first, 0.765 for the second.

First: GUUCCGUUGGCGUAAUGAUAACGCGUCUCCUUCCUAAGGAGAAGACUGCGGGUUCGAAUCCCGUACGGAACG [G18A C31U G58A]
Second: GUUCCGUUGGCGUAAUGAUAACGCGUCUCCCUCCUAAGGAGAAGACUGCGGGUUCGAGUCCCGUAUGGAACG [G18A C66U]
The yeast fitness of the first is lower: 0.643 for the first, 0.736 for the second.

Compared with GUUCCGUUGGCGUAAUGAUAACGCGUCUCCCUCCUAAGGAGAAGACUGCGGGUUCGAGUCCCGUAAGGAACG [G18A C66A], GUUCCGUUGGCGUAAUGAUAACGCGUCUCCCUCUUAAGGAGACGACUGCGGGGUCGAGUCCCGUACGGAACG [G18A C34U A43C U53G] is lower in yeast fitness: 0.516 for the first, no more than 0.5 for the second.

GUUCCGUUGGCGUAAUGAUAACCCGUCUUCGUCCUAAGGAGAAGACUGCGGGUUCGAGUCCCGUACGGAACG [G18A G23C C29U C31G] and GUUCCGUUGGCGUAAUGAUAACGCGUCUCUCUCCUAAGGAGAAGACUGCGGGUUGGAGUCCCGUACGAAACG [G18A C30U C55G G68A] cannot be ordered by yeast fitness: no more than 0.5 for the first, no more than 0.5 for the second.

For GUUCCGUUGGCGUAAUGAUAACGCGUCUCCCUCAUAUGGAGAAGACUGCGGGUUCGAGUCCCGUACGGAACG [G18A C34A A37U], the yeast fitness was no more than 0.5.
